Experimental data pooled from the literature.
Protocols differ between the studies behind these lines. pEC50, pIC50: −log10 of the molar value.
Organism: Plasmodium falciparum
Observed: parasite growth
Setting: blood stage

Compound	technique	strain	time	quantity	result
COC1=C(OC)/C(=C/c2[nH]c(Cc3ccc(OC(F)(F)F)cc3)cc2Cc2ccc(OC(F)(F)F)cc2)N=C1c1ccc[nH]1	SYBR Green	D6	72 h	pIC50	7.07
COc1cc(/C=C/C(=O)C(=Cc2ccccc2)C(=O)/C=C/c2ccc(O)c(OC)c2)ccc1O		3D7		pEC50	5.42
CCC1=C(CC)/C(=C/c2cc(-c3ccc(OC(F)(F)F)cc3)c(C)[nH]2)N=C1c1ccc[nH]1	SYBR Green	D6	72 h	pIC50	< 5.60
Cc1ccc(N(C)c2ccc(NC(=O)CN(C)c3ccccc3N3CCCC3=O)cn2)cc1		3D7	72 h	pEC50	7.89
COC1=CC(c2ccc[nH]2)=N/C1=C\c1[nH]c(C(=O)O)cc1Cc1ccc(Cl)cc1	SYBR Green	D6	72 h	pIC50	< 5.60
COc1cc(/C=C/c2cc(/C=C/c3ccc(O)c(OC)c3)n(-c3cccc([N+](=O)[O-])c3)n2)ccc1O		3D7		pEC50	6.09
Cc1[nH]c(/C=C2\N=C(c3ccc[nH]3)C3=C2OCCO3)cc1Cc1ccc(Cl)cc1	SYBR Green	D6	72 h	pIC50	7.84
CCN(CC)CCOc1ccc2c(c1)C(=O)c1cc(OCCN(CC)CC)ccc1-2		NF54		pIC50	6.19
CCN(CC)CCCC(C)Nc1ccnc2cc(Cl)ccc12 (stereo not drawn)		3D7		pEC50	8.10
CCC1=C(CC)/C(=C/c2[nH]c(Cc3ccc(OC(F)(F)F)cc3)cc2Cc2ccc(OC(F)(F)F)cc2)N=C1c1ccc[nH]1	SYBR Green	D6	72 h	pIC50	5.69
Cn1cc(-c2ccc3ccn(CC(=O)Nc4ccccc4Cl)c3c2)c(C(F)(F)F)n1		3D7	72 h	pEC50	7.34
COc1cc(/C=C/C(=O)/C=C/c2ccc(O)c(OC)c2)ccc1O		3D7		pEC50	6.82
COC1=CC(c2ccc[nH]2)=N/C1=C\c1[nH]c(-c2ccc(OC)cc2)cc1-c1ccc(OC)cc1	SYBR Green	D6	72 h	pIC50	7.51
C[C@H]1Cc2c([nH]c3cc(Cl)c(F)cc23)[C@@]2(N1)C(=O)Nc1ccc(Cl)cc12		3D7	72 h	pEC50	9.15
CO[C@H]1C[C@H](O[C@@H]2/C(C)=C/C[C@@H]3C[C@@H](C[C@]4(CC[C@H](C)[C@@H](C5CCCCC5)O4)O3)OC(=O)[C@@H]3C=C(C)/C(=N/O)[C@H]4OC/C(=C\C=C\[C@@H]2C)[C@]43O)O[C@@H](C)[C@@H]1O		NF54		pIC50	6.16
CCN(c1ccc(C)cc1)c1ccc(NC(=O)CN(C)c2ccccc2N2CCCC2=O)cc1		3D7	72 h	pEC50	7.72
COc1cc(/C=C2\CC/C(=C\c3ccc(O)c(OC)c3)C2=O)ccc1O		3D7		pEC50	6.60
COC1=CC(c2ccc[nH]2)=N/C1=C\c1[nH]c(-c2ccccc2)cc1-c1ccccc1	SYBR Green	D6	72 h	pIC50	7.78
CC(C)N(c1ccc(C#N)cc1)c1ccc(NC(=O)CN(C)c2ccccc2N2CCCC2=O)c(F)c1		3D7	72 h	pEC50	7.36
N=C(N)N/N=C/c1c(Cl)cccc1Cl	SYBR Green	3D7		pIC50	7.40
Cc1ccc(Oc2ccc(NC(=O)CNc3ccccc3N3CCCCC3=O)cc2)cc1		3D7	72 h	pEC50	5.60
COc1cc(C=C(C(=O)/C=C/c2ccc(O)c(OC)c2)C(=O)/C=C/c2ccc(O)c(OC)c2)ccc1O		3D7		pEC50	5.75
CCCN(c1ccc(C)cc1)c1ccc(NC(=O)CN(C)c2ccccc2N2CCCC2=O)cc1		3D7	72 h	pEC50	8.00
Cc1cc2ccc(-c3cnn(C)c3)cc2n1CC(=O)Nc1ccccc1Cl		3D7	72 h	pEC50	6.22
N#Cc1ccc(Oc2ccc(NC(=O)CNc3ccccc3N3CCCC3=O)cc2)cc1		3D7	72 h	pEC50	5.85
CCc1nnc(-c2ccc3ccn(CC(=O)Nc4cc(OC)c(OC)c(OC)c4)c3c2)o1		DD2	72 h	pEC50	6.71
Cc1ccc(N(C)c2ccc(NC(=O)CN(C)c3cc(F)ccc3N3CCCC3=O)cc2)cc1		3D7	72 h	pEC50	7.47
CC1=C(C)/C(=C/c2[nH]c(Cc3ccc(Cl)cc3)cc2Cc2ccc(Cl)cc2)N=C1c1ccc[nH]1	SYBR Green	D6	72 h	pIC50	< 5.60
O=C(CNc1ccccc1N1CCCC1=O)Nc1ccc(Oc2ccccc2)cc1		3D7	72 h	pEC50	< 5.00
Cc1ccc(N(CC2=NCCN2)c2cccc(O)c2)cc1	SYBR Green	3D7		pIC50	5.75
